{"data": "Assay results from different studies", "PIK3CA": "Phosphatidylinositol 4,5-bisphosphate 3-kinase catalytic subunit alpha isoform (PIK3CA, Homo sapiens, UniProt P42336)", "PIK3CA C420R": "Phosphatidylinositol 4,5-bisphosphate 3-kinase catalytic subunit alpha isoform (PIK3CA, Homo sapiens, UniProt P42336, C420R)", "PIK3CA E545A": "Phosphatidylinositol 4,5-bisphosphate 3-kinase catalytic subunit alpha isoform (PIK3CA, Homo sapiens, UniProt P42336, E545A)", "PIK3CA M1043I": "Phosphatidylinositol 4,5-bisphosphate 3-kinase catalytic subunit alpha isoform (PIK3CA, Homo sapiens, UniProt P42336, M1043I)", "PIK3CA Q546K": "Phosphatidylinositol 4,5-bisphosphate 3-kinase catalytic subunit alpha isoform (PIK3CA, Homo sapiens, UniProt P42336, Q546K)", "PIK3CA H1047Y": "Phosphatidylinositol 4,5-bisphosphate 3-kinase catalytic subunit alpha isoform (PIK3CA, Homo sapiens, UniProt P42336, H1047Y)", "PIK3CA H1047L": "Phosphatidylinositol 4,5-bisphosphate 3-kinase catalytic subunit alpha isoform (PIK3CA, Homo sapiens, UniProt P42336, H1047L)", "PIK3CA I800L": "Phosphatidylinositol 4,5-bisphosphate 3-kinase catalytic subunit alpha isoform (PIK3CA, Homo sapiens, UniProt P42336, I800L)", "PIK3CA E545K": "Phosphatidylinositol 4,5-bisphosphate 3-kinase catalytic subunit alpha isoform (PIK3CA, Homo sapiens, UniProt P42336, E545K)"}
{"SMILES": "C=CC(=O)N1CCC(C(=O)NCC(=O)N2CCN(c3nc(-c4cnc(N)nc4C(F)F)nc(N4CCOCC4)n3)CC2)CC1", "target": "PIK3CA", "test": "binding, competition with immobilised ligand", "conditions": "1 µM", "remaining binding [%]": 0.4}
{"SMILES": "COc1ccnn2ncc(-c3ccnc(N(C)C)n3)c12", "target": "PIK3CA C420R", "test": "binding", "conditions": "1 µM", "remaining binding [%]": 78}
{"SMILES": "COCCOc1nc(-c2ccc(Cl)nc2)nc2c1CN(C(=O)c1ncn3ccccc13)CC2", "target": "PIK3CA E545A", "test": "cell-free assay, competition with immobilised ligand", "conditions": "0.1 µM", "remaining binding [%]": 100}
{"SMILES": "O=C(c1ccc(Nc2ncc(Cl)c(-c3cc4ccccc4s3)n2)cc1)N1CCC(N2CCCC2)CC1", "target": "PIK3CA M1043I", "test": "binding, competition with immobilised ligand", "conditions": "1 µM", "remaining binding [%]": 62}
{"SMILES": "CN(c1nccc(-c2cnn3ncccc23)n1)C1CC1", "target": "PIK3CA M1043I", "test": "binding", "conditions": "1 µM", "remaining binding [%]": 100}
{"SMILES": "O=C(NCC1CCOCC1)c1n[nH]cc1NC(=O)c1c(F)cccc1F", "target": "PIK3CA Q546K", "test": "binding, competition with immobilised ligand", "conditions": "1 µM", "remaining binding [%]": 77}
{"SMILES": "CN(C)c1nccc(-c2cnc3ncccn23)n1", "target": "PIK3CA H1047Y", "test": "binding", "conditions": "1 µM", "remaining binding [%]": 50}
{"SMILES": "Cc1c(NC(=O)c2cc(C(N)=O)nc3cc(F)ccc23)c(C(F)(F)F)nn1Cc1ccc(C(C)(C)C)cc1", "target": "PIK3CA C420R", "test": "cell-free assay, competition with immobilised ligand", "conditions": "1 µM", "remaining binding [%]": 100}
{"SMILES": "CN1CCN(c2ccc(Nc3nccc(-c4ccccc4)n3)cc2C(F)(F)F)CC1", "target": "PIK3CA H1047L", "test": "binding", "conditions": "10 µM", "remaining binding [%]": 55}
{"SMILES": "Cc1c(C(=O)O)cc(-c2ccc(C3CCNCC3)cc2)c2ccc(-c3ccc(C(F)(F)F)cc3)cc12", "target": "PIK3CA I800L", "test": "cell-free assay, competition with immobilised ligand", "conditions": "1 µM", "remaining binding [%]": 100}
{"SMILES": "N[C@@H]1CCN(c2nccc(-c3cnn4ncccc34)n2)C1", "target": "PIK3CA E545K", "test": "binding", "conditions": "1 µM", "remaining binding [%]": 100}
{"SMILES": "COc1cnc(Nc2cccc(S(N)(=O)=O)c2)nc1N1CCN(c2ccccc2)CC1", "target": "PIK3CA E545K", "test": "binding, competition with immobilised ligand", "conditions": "1 µM", "remaining binding [%]": 72}
{"SMILES": "Cc1cnc(Nc2ccc(C(=O)N3CCC(N4CCCC4)CC3)cc2)nc1-c1cc2ccccc2s1", "target": "PIK3CA", "test": "binding, competition with immobilised ligand", "conditions": "1 µM", "remaining binding [%]": 97}
{"SMILES": "O=C(NS(=O)(=O)c1ccc(NCC2CCOCC2)c([N+](=O)[O-])c1)c1ccc(N2CCN(Cc3ccc(C(F)(F)F)cc3-c3ccc(Cl)cc3)CC2)cc1Oc1cnc2[nH]ccc2c1", "target": "PIK3CA H1047Y", "test": "cell-free assay, competition with immobilised ligand", "conditions": "1 µM", "remaining binding [%]": 67}
{"SMILES": "CN1CCN(c2ccc(Nc3nccc(-c4cccc([N+](=O)[O-])c4)n3)cc2C(F)(F)F)CC1", "target": "PIK3CA H1047Y", "test": "binding", "conditions": "10 µM", "remaining binding [%]": 27}
{"SMILES": "CCCOc1ccc([C@H]2[C@H](C(=O)O)[C@@H](c3ccc4c(c3)OCO4)CN2CC(=O)Nc2c(CC)cccc2CC)cc1", "target": "PIK3CA E545A", "test": "cell-free assay, competition with immobilised ligand", "conditions": "1 µM", "remaining binding [%]": 92}
{"SMILES": "COc1ncc2cc3ccccc3nc2c1C#N", "target": "PIK3CA", "test": "cell-free assay, competition with immobilised ligand", "conditions": "5 µM", "remaining binding [%]": 100}
{"SMILES": "Cc1ccc(NC(=O)c2ccc(CN3CCN(C)CC3)cc2)cc1Nc1nccc(-c2cccnc2)n1", "target": "PIK3CA", "test": "cell-free assay, competition with immobilised ligand", "conditions": "0.1 µM", "remaining binding [%]": 100}
{"SMILES": "CN(CCCC(F)(F)F)c1nccc(-c2cnn3ncccc23)n1", "target": "PIK3CA H1047L", "test": "binding", "conditions": "1 µM", "remaining binding [%]": 100}
{"SMILES": "Nc1ncc2c(n1)-c1c([nH]c3ccc(C#CC4CC4)cc13)CCCC2", "target": "PIK3CA E545K", "test": "binding, competition with immobilised ligand", "conditions": "1 µM", "remaining binding [%]": 100}
{"SMILES": "O=C(c1ccc(Nc2ncc(Cl)c(-c3ccc(Cl)s3)n2)cc1)N1CCC(N2CCCC2)CC1", "target": "PIK3CA Q546K", "test": "binding, competition with immobilised ligand", "conditions": "1 µM", "remaining binding [%]": 100}
{"SMILES": "CNC(=O)[C@@H]1CC[C@@H](n2c(-c3ccc4cnccc4c3)nc3ccc(C(=O)NCc4cccc(C(N)=O)c4)cc32)C1", "target": "Phosphatidylinositol 4,5-bisphosphate 3-kinase catalytic subunit alpha isoform (PIK3CA, Homo sapiens, UniProt P42336, E542K)", "test": "binding, competition with immobilised ligand", "conditions": "1 µM", "remaining binding [%]": 100}
{"SMILES": "C[C@@H](c1ccc(-n2cnc3c(N)ncnc32)cc1)N1CCc2nn(C)c(Cc3ccccc3)c2C1=O", "target": "PIK3CA I800L", "test": "binding, competition with immobilised ligand", "conditions": "0.1 µM", "remaining binding [%]": 71}
{"SMILES": "O=C(c1ccc(Nc2nccc(-c3cc4ccccc4s3)n2)cc1)N1CCC(N2CCCC2)CC1", "target": "PIK3CA", "test": "binding, competition with immobilised ligand", "conditions": "1 µM", "remaining binding [%]": 100}
{"SMILES": "O=C(Nc1c[nH]nc1C(=O)NC1CCNCC1)c1cc(F)cc(F)c1", "target": "PIK3CA E545A", "test": "binding, competition with immobilised ligand", "conditions": "1 µM", "remaining binding [%]": 100}
{"SMILES": "COc1cnc(Nc2cccc(S(N)(=O)=O)c2)nc1N1CCN(c2ccccc2)C(=O)C1", "target": "PIK3CA M1043I", "test": "binding, competition with immobilised ligand", "conditions": "1 µM", "remaining binding [%]": 85}
{"SMILES": "O=C(NCCCN1CCOCC1)c1ccc(Nc2ncc(Cl)c(-c3ccc(Cl)s3)n2)cc1", "target": "PIK3CA E545A", "test": "binding, competition with immobilised ligand", "conditions": "1 µM", "remaining binding [%]": 100}
{"SMILES": "C[C@H]1CCN(c2nccc(-c3cnn4ncccc34)n2)C1", "target": "PIK3CA I800L", "test": "binding", "conditions": "1 µM", "remaining binding [%]": 95}
{"SMILES": "c1cncc(-c2cccc(Nc3nccc(NC4CCCCC4)n3)c2)c1", "target": "PIK3CA Q546K", "test": "binding, competition with immobilised ligand", "conditions": "10 µM", "remaining binding [%]": 100}
{"SMILES": "c1ccc(N2CCN(Cc3nc4ccccc4[nH]3)CC2)nc1", "target": "PIK3CA", "test": "cell-free assay, competition with immobilised ligand", "conditions": "1 µM", "remaining binding [%]": 100}
{"SMILES": "O=C(NCCCN1CCOCC1)c1ccc(Nc2nccc(-c3cc4ccccc4s3)n2)cc1", "target": "PIK3CA C420R", "test": "binding, competition with immobilised ligand", "conditions": "1 µM", "remaining binding [%]": 89}
{"SMILES": "FC(F)(F)c1ccc2c(c1)nc(-c1cccnc1)n2C1CC1", "target": "PIK3CA M1043I", "test": "cell-free assay, competition with immobilised ligand", "conditions": "1 µM", "remaining binding [%]": 100}
{"SMILES": "CC1CCCN1c1nccc(-c2cnn3ncccc23)n1 (stereo not drawn)", "target": "PIK3CA H1047Y", "test": "binding", "conditions": "1 µM", "remaining binding [%]": 88}
{"SMILES": "C[C@H](c1cccc(C#N)c1)n1cc(Cl)cc(C(N)=O)c1=N", "target": "PIK3CA Q546K", "test": "cell-free assay, competition with immobilised ligand", "conditions": "1 µM", "remaining binding [%]": 100}
{"SMILES": "Cc1cnn2ncc(-c3ccnc(N(C)C)n3)c2c1", "target": "PIK3CA", "test": "binding", "conditions": "1 µM", "remaining binding [%]": 100}
{"SMILES": "CCN1CCN(Cc2ccc(C(=O)Nc3ccc(C)c(Oc4ccc5c(c4)CC(=O)N5)c3)cc2C(F)(F)F)CC1", "target": "PIK3CA", "test": "binding, competition with immobilised ligand", "conditions": "1 µM", "remaining binding [%]": 86}
